In the library only some 1.8% were active in any assay of this set; here they are far more common.
CHRM4 antagonist: antagonists of human muscarinic M4 receptor (CHRM4); P08173; CHO-hM4 cells, ACh EC80, Fluo-8 calcium fluorescence; inhibition, % at 3 µM; 0.73% of 360,000 active; AID 624125;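 active = inhibition above its plate's cutoff, the mean inhibition of sample wells plus 3 SD, cut at about 27% in these data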;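 also: 0% = acetylcholine EC80 with DMSO and 100% = DMSO without agonist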
Target sequence (P08173 whole entry, looked up): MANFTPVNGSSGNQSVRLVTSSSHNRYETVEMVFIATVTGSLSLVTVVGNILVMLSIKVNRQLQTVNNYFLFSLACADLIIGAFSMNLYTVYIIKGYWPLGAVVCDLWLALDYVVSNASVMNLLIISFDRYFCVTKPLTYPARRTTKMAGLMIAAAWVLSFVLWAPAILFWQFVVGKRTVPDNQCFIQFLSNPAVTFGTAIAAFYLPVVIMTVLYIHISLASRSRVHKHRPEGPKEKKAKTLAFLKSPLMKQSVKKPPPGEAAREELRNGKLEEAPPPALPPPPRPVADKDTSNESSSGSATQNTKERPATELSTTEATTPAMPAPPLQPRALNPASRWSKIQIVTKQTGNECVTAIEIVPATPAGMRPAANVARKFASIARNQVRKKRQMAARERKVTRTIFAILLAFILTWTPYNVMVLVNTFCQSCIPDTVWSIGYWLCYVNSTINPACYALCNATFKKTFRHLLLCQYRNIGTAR
M5 antag: antagonists of human muscarinic M5 receptor (CHRM5); P08912; CHO-hM5 cells, Fluo-8 calcium fluorescence, ACh EC80; inhibition, % at 3 µM; 0.59% of 360,000 active;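 active = inhibition above a per-plate cutoff, the mean of that plate's test compounds plus 3 SD, cut at about 27% in these data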;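 also: 0% = acetylcholine EC80 with DMSO and 100% = DMSO without agonist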
CHRM5 PAM: positive allosteric modulators of human muscarinic M5 receptor; CHO-K1 hM5, Fluo-8 calcium, ACh EC20 PAM; 0% = ACh EC20, 100% = ACh EC100; activation, % at 3 µM; 0.3% of 360,000 active;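 active = activation above the run cutoff, the mean activation of all test compounds plus 3 SD, cut at about 18% in these data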
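Test system: CHO-K1 hM5 cells / Doses: single-point, 3 µM nominal / Times: Post-acetylcholine fluorescence recording 140 s / Technique: Fluo-8 calcium fluorescence / Measure: Max/basal fluorescence ratio as % of EC20–EC100 ACh window / Benchmarks: low control EC20 acetylcholine (0%), high control EC100 acetylcholine (100%) / Replicates: one well per compound, no replicates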
M5 ag: agonists of human muscarinic M5 receptor (CHRM5); P08912; 0.19% of 360,000 active; AID 624037; CHO-K1 hM5 cells, Fluo-8 calcium fluorescence; 0% DMSO wells, 100% maximal acetylcholine response; activation, % at 3 µM;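 active = activation above the run's mean over test compounds plus 3 SD, cut at about 23% in these data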;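 also: signal is peak over basal fluorescence ratio across the kinetic read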
CHRM4 agonist: CHRM4 agonism in calcium assay; AID 624127; activation, % at 3 µM; P08173; CHO-K1 hM4/Gqi5, Fluo-8 calcium fluorescence; vehicle 0%, full acetylcholine response 100%; 0.14% of 360,000 active;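 active = activation above the run mean over all test wells plus 3 SD, cut at about 32% in these data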;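 also: peak over basal fluorescence ratio per well then scaled between controls; 0% = DMSO wells and 100% = acetylcholine at EC100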
CHRM4 PAM: CHRM4 positive allosteric modulation. P08173. CHO-K1 hM4/Gqi5, Fluo-8 calcium fluorescence, ACh EC20; 0% = ACh EC20, 100% = maximal ACh. activation, % at 3 µM. 0.4% of 360,000 active. AID 624126;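 active = activation above its plate's cutoff, the mean activation of sample wells plus 3 SD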
* marks the source's active call; other numbers are inactive results.

CCCC(=O)N1CCN(c2nc3ccc(Br)cc3s2)CC1 was read as CHRM4 antagonist 1.1, M5 antag 7.2, CHRM5 PAM -8.3, M5 ag 2.1, CHRM4 agonist 12.5 and CHRM4 PAM 28.9*.
Screening CC(C)(C)C(=O)OCc1nc(-c2ccc(C(F)(F)F)cc2)cs1 returned CHRM4 antagonist -3.8, M5 antag -15.2, CHRM5 PAM 18.5*, M5 ag 4.7, CHRM4 agonist 0.3 and CHRM4 PAM 13.8.
For CCOC(=O)c1cnc2c(Cl)cccc2c1NCCN(C)C the results were CHRM4 antagonist 4.7, M5 antag 19.6, CHRM5 PAM 45.1*, M5 ag -1.4, CHRM4 agonist 0.6 and CHRM4 PAM 11.8.
`Cc1ccc(C(C)(C)C)c(OCCN2CCCC2)c1` gave CHRM4 antagonist 17.3, M5 antag 14.5, CHRM5 PAM -17.2, M5 ag -5.8, CHRM4 agonist 1.6 and CHRM4 PAM -31.5.
O=C1c2cccc3c(N4CCCCC4)ccc(c23)C(=O)N1c1ccc(O)cc1 was read as CHRM4 antagonist 4.1, M5 antag 18.0, CHRM5 PAM -9.1, M5 ag 21.5, CHRM4 agonist 11.4 and CHRM4 PAM 0.6.
COc1ccc(CCN(C)Cc2ccc(C(=O)Nc3ccccc3)cc2)cc1OC was read as CHRM4 antagonist 5.3, M5 antag -4.2, CHRM5 PAM 7.7, M5 ag 0.2, CHRM4 agonist 2.6 and CHRM4 PAM 7.7.
For Cc1ccc(S(=O)(=O)N2CCN(C(=O)c3sccc3-c3ccccc3)CC2)cc1 the results were CHRM4 antagonist 2.3, M5 antag 29.6*, CHRM5 PAM -11.9, M5 ag -5.9, CHRM4 agonist 5.9 and CHRM4 PAM -6.7.
`CCCCNc1c(-c2cccc(-c3ccc(OC)cc3)c2)nc2ccc(C)cn12` gave CHRM4 antagonist 51.7*, M5 antag 34.3*, CHRM5 PAM -39.1, M5 ag -4.6, CHRM4 agonist 22.4 and CHRM4 PAM -13.8.
`Cc1cccc(OCc2nnc(SCC(=O)N(C(C)C)C(C)C)n2Cc2ccco2)c1C` gave CHRM4 antagonist -3.3, M5 antag 6.6, CHRM5 PAM 15.3, M5 ag -1.3, CHRM4 agonist 0.0 and CHRM4 PAM 13.5.
For Cn1ccnc1C1CCCCN1Cc1nc(-c2ccc3c(c2)OCO3)no1 (stereo unspecified) the results were CHRM4 antagonist 26.6*, M5 antag 14.9, CHRM5 PAM -26.3, M5 ag -20.6, CHRM4 agonist -0.6 and CHRM4 PAM -25.1.
`CCOc1cccc(OCCCCN2CCCCC2)c1` gave CHRM4 antagonist 57.3*, M5 antag 5.5, CHRM5 PAM -10.1, M5 ag -8.2, CHRM4 agonist 0.5 and CHRM4 PAM -27.7.
For O=C(CCl)N(C1CCCC1)C1CCS(=O)(=O)C1 (stereo unspecified) the results were CHRM4 antagonist 5.7, M5 antag 1.8, CHRM5 PAM 5.2, M5 ag -0.9, CHRM4 agonist 1.3 and CHRM4 PAM 2.1.
`CCn1ncc(CN2CCCC(C(=O)c3cccc(OC(C)C)c3)C2)c1C` (stereo unspecified) gave CHRM4 antagonist 37.8*, M5 antag 29.2*, CHRM5 PAM -13.8, M5 ag -9.9, CHRM4 agonist 1.2 and CHRM4 PAM -18.2.
Screening CC(c1ccccc1)C1CC(=O)N(c2cc(Cl)ccn2)C1=O (stereo unspecified) returned CHRM4 antagonist 5.4, M5 antag 14.7, CHRM5 PAM -8.2, M5 ag -3.7, CHRM4 agonist 10.2 and CHRM4 PAM -8.2.
For Cc1ccc2c(C(=O)CN3CCOCC3)c(C)[nH]c2c1 the results were CHRM4 antagonist -10.4, M5 antag -11.8, CHRM5 PAM 24.5*, M5 ag 2.0, CHRM4 agonist 0.4 and CHRM4 PAM 9.7.
Screening NC(=O)C1CCN(Cc2ccc(OCc3ccccc3)cc2)CC1 returned CHRM4 antagonist 20.9, M5 antag 7.9, CHRM5 PAM -1.6, M5 ag -12.8, CHRM4 agonist 0.7 and CHRM4 PAM -14.5.
Screening Nc1c(C(=O)NCc2ccc3c(c2)OCO3)nnn1Cc1ccc(Br)cc1 returned CHRM4 antagonist 17.0, M5 antag 5.3, CHRM5 PAM 6.6, M5 ag 30.1*, CHRM4 agonist 29.9 and CHRM4 PAM 0.9.
CCOCCc1nnc(NC(=O)c2cc(OC)c(OC)cc2[N+](=O)[O-])s1 was read as CHRM4 antagonist 2.8, M5 antag 7.2, CHRM5 PAM 0.9, M5 ag 2.9, CHRM4 agonist 0.8 and CHRM4 PAM 1.2.
For O=C1NC(=O)C2(N1)C(=O)c1cccc3cccc2c13 (stereo unspecified) the results were CHRM4 antagonist 28.7*, M5 antag 16.6, CHRM5 PAM -8.6, M5 ag 36.5*, CHRM4 agonist 161.3* and CHRM4 PAM -16.6.
For FC(F)Sc1ccc(NC(=S)NC2CCCC2)cc1 the results were CHRM4 antagonist 10.8, M5 antag 5.5, CHRM5 PAM -17.7, M5 ag 2.9, CHRM4 agonist 13.1 and CHRM4 PAM -12.0.
`Cc1cccc(Nc2ncccc2C(=O)NCc2cccs2)c1C` gave CHRM4 antagonist 37.7*, M5 antag 19.4, CHRM5 PAM -2.0, M5 ag 4.1, CHRM4 agonist 6.4 and CHRM4 PAM 18.6.
Screening Cn1c(SCC(=O)NCC2COc3ccccc3O2)nnc1C(F)(F)F (stereo unspecified) returned CHRM4 antagonist 2.3, M5 antag 9.2, CHRM5 PAM 6.2, M5 ag -0.7, CHRM4 agonist 0.2 and CHRM4 PAM 6.7.
For CCCN1C(=O)S/C(=C/c2ccc(N3CCOCC3)o2)C1=O the results were CHRM4 antagonist 31.1*, M5 antag 8.9, CHRM5 PAM 1.5, M5 ag 4.2, CHRM4 agonist 2.5 and CHRM4 PAM -1.2.
For COc1ccccc1C(CNC(=O)c1cccc(S(=O)(=O)N2c3ccccc3CC2C)c1)N(C)C (stereo unspecified) the results were CHRM4 antagonist 20.5, M5 antag 77.8*, CHRM5 PAM -47.2, M5 ag -11.2, CHRM4 agonist 2.9 and CHRM4 PAM -16.2.
Screening COCCCNc1cc(C)nc2ccccc12 returned CHRM4 antagonist -1.0, M5 antag 5.5, CHRM5 PAM 2.8, M5 ag -7.8, CHRM4 agonist 2.0 and CHRM4 PAM 6.5.
`NC(Cc1ccc(C(F)(F)F)cc1)c1csc(Nc2ncccn2)n1` (stereo unspecified) gave CHRM4 antagonist -7.2, M5 antag -2.2, CHRM5 PAM -1.0, M5 ag 7.6, CHRM4 agonist 13.0 and CHRM4 PAM -3.7.

High-throughput results: PubChem BioAssay, The Scripps Research Institute Molecular Screening Center
